Assay results: ChEMBL document CHEMBL1149772, “GdCl(3) catalysed Grieco condensation: a facile approach for the synthesis of novel pyrimidine and annulated pyrimidine fused indazole derivatives in single pot under mild conditions and their anti-microbial activity” (2008)
Converted amounts (≈) assume the structure as drawn.

Experiments:
Format in all cases: functional
Bacillus subtilis = test: Antibacterial activity against Bacillus subtilis MTCC 441 by broth dilution method
Procedure, shortened: (§1)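 Test bacteria kept on nutrient agar slants and subcultured in Petri dishes before testing. Nutrient agar and nutrient broth media. Compounds dissolved in acetone. MIC determined by broth dilution.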

Aspergillus niger [1] = test: Antifungal activity against Aspergillus niger MTCC 1344 at 100 ug/ml by agar cup diffusion method; conditions: read-out: IZ
Procedure, shortened: (§2)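 Agar cup diffusion on autoclaved potato dextrose agar (15 lb/inch², 20 min). A week-old culture was spread over the solidified agar, and 6 mm cups were bored. Compounds were in DMSO at 100–150; amphotericin-B reference at 50; DMSO control. Plates held at 28 °C for 48 h. Inhibition zone diameter read in mm.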

Rhizopus arrhizus [2] = test: Antifungal activity against Rhizopus oryzae MTCC 262 at 150 ug/ml by agar cup diffusion method; conditions: read-out: IZ; procedure, shortened: as §2
Candida albicans [3] = test: Antifungal activity against Candida albicans MTCC 227 at 150 ug/ml by agar cup diffusion method; conditions: read-out: IZ; procedure, shortened: as §2
Escherichia coli = test: Antibacterial activity against Escherichia coli MTCC 443 by broth dilution method; procedure, shortened: as §1
Staphylococcus aureus = test: Antibacterial activity against Staphylococcus aureus MTCC 96 by broth dilution method; procedure, shortened: as §1
Rhizopus arrhizus [4] = test: Antifungal activity against Rhizopus oryzae MTCC 262 at 100 ug/ml by agar cup diffusion method; conditions: read-out: IZ; procedure, shortened: as §2
Pseudomonas aeruginosa = test: Antibacterial activity against Pseudomonas aeruginosa MTCC 1688 by broth dilution method; procedure, shortened: as §1
Candida albicans [5] = test: Antifungal activity against Candida albicans MTCC 227 at 100 ug/ml by agar cup diffusion method; conditions: read-out: IZ; procedure, shortened: as §2
Aspergillus niger [6] = test: Antifungal activity against Aspergillus niger MTCC 1344 at 150 ug/ml by agar cup diffusion method; conditions: read-out: IZ; procedure, shortened: as §2
Candida albicans [7] = test: Antifungal activity against Candida albicans MTCC 227 at 50 ug/ml by agar cup diffusion method; conditions: MTCC 227, read-out: IZ
Aspergillus niger [8] = test: Antifungal activity against Aspergillus niger MTCC 1344 at 50 ug/ml by agar cup diffusion method; conditions: MTCC 1344, read-out: IZ; procedure, shortened: as §2
Rhizopus arrhizus [9] = test: Antifungal activity against Rhizopus oryzae MTCC 262 at 50 ug/ml by agar cup diffusion method; conditions: MTCC 262, read-out: IZ; procedure, shortened: as §2
Saccharomyces cerevisiae = test: Antifungal activity against Saccharomyces cerevisiae MTCC 36 at 50 ug/ml by agar cup diffusion method; conditions: MTCC 36, read-out: IZ; procedure, shortened: as §2

MIC (Bacillus subtilis)	MIC (Escherichia coli)	MIC (Staphylococcus aureus)	MIC (Pseudomonas aeruginosa)	SMILES	zone of inhibition at 100 µg/mL (Aspergillus niger [1])	zone of inhibition at 150 µg/mL (Rhizopus arrhizus [2])	zone of inhibition at 150 µg/mL (Candida albicans [3])	zone of inhibition at 100 µg/mL (Rhizopus arrhizus [4])	zone of inhibition at 100 µg/mL (Candida albicans [5])	zone of inhibition at 150 µg/mL (Aspergillus niger [6])	zone of inhibition at 50 µg/mL (Candida albicans [7])	zone of inhibition at 50 µg/mL (Aspergillus niger [8])	zone of inhibition at 50 µg/mL (Rhizopus arrhizus [9])	zone of inhibition at 50 µg/mL (Saccharomyces cerevisiae)
150 µg/mL (≈ 380 µM)	37.5 µg/mL (≈ 95.1 µM)	75 µg/mL (≈ 190 µM)	75 µg/mL (≈ 190 µM)	N#Cc1c(-c2ccccc2)cc(C(F)(F)F)c2c3n(nc12)[C@H]1C=CCC[C@H]1CN3	10 mm	12 mm	8 mm	8 mm	7 mm	12 mm	–	–	–	–
75 µg/mL (≈ 173 µM)	37.5 µg/mL (≈ 86.7 µM)	75 µg/mL (≈ 173 µM)	75 µg/mL (≈ 173 µM)	CC1(c2ccccc2)CCNc2c3c(C(F)(F)F)cc(-c4ccccc4)c(C#N)c3nn21 (configuration not stated)	–	12 mm	9 mm	–	8 mm	–	–	–	–	–
75 µg/mL (≈ 159 µM)	37.5 µg/mL (≈ 79.4 µM)	37.5 µg/mL (≈ 79.4 µM)	75 µg/mL (≈ 159 µM)	N#Cc1c(-c2ccccc2)cc(C(F)(F)F)c2c3n(nc12)[C@@]1(c2ccccc2)CCCC[C@H]1CN3	–	9 mm	11 mm	–	9 mm	10 mm	–	–	–	–
150 µg/mL (≈ 377 µM)	75 µg/mL (≈ 188 µM)	150 µg/mL (≈ 377 µM)	150 µg/mL (≈ 377 µM)	N#Cc1c(C(F)(F)F)cc(-c2ccccc2)c2c3n(nc12)[C@H]1OCCC[C@H]1CN3	–	9 mm	10 mm	–	8 mm	–	–	–	–	–
–	–	–	–	N#Cc1c(C(F)(F)F)cc(-c2ccccc2)c2c3n(nc12)C(c1ccccc1)CCN3 (configuration not stated)	–	10 mm	–	8 mm	–	–	–	–	–	–
150 µg/mL (≈ 377 µM)	75 µg/mL (≈ 188 µM)	75 µg/mL (≈ 188 µM)	150 µg/mL (≈ 377 µM)	N#Cc1c(-c2ccccc2)cc(C(F)(F)F)c2c3n(nc12)[C@H]1OCCC[C@H]1CN3	–	–	–	9 mm	–	–	–	–	–	–
75 µg/mL (≈ 196 µM)	150 µg/mL (≈ 392 µM)	150 µg/mL (≈ 392 µM)	75 µg/mL (≈ 196 µM)	C=CC1(C)CCNc2c3c(-c4ccccc4)cc(C(F)(F)F)c(C#N)c3nn21 (configuration not stated)	–	–	–	–	–	–	–	–	–	–
150 µg/mL (≈ 394 µM)	37.5 µg/mL (≈ 98.6 µM)	37.5 µg/mL (≈ 98.6 µM)	75 µg/mL (≈ 197 µM)	N#Cc1c(-c2ccccc2)cc(C(F)(F)F)c2c3n(nc12)[C@H]1C=CC[C@H]1CN3	–	–	9 mm	–	–	10 mm	–	–	–	–
50 µg/mL (≈ 119 µM)	25 µg/mL (≈ 59.7 µM)	50 µg/mL (≈ 119 µM)	50 µg/mL (≈ 119 µM)	N#Cc1c(-c2ccccc2)cc(C(F)(F)F)c2c3n(nc12)C(c1ccccc1)CCN3 (configuration not stated)	–	–	–	–	–	–	–	–	–	–
150 µg/mL (≈ 392 µM)	150 µg/mL (≈ 392 µM)	75 µg/mL (≈ 196 µM)	150 µg/mL (≈ 392 µM)	C=CC1(C)CCNc2c3c(C(F)(F)F)cc(-c4ccccc4)c(C#N)c3nn21 (configuration not stated)	7 mm	–	8 mm	–	7 mm	8 mm	–	–	–	–
75 µg/mL (≈ 174 µM)	75 µg/mL (≈ 174 µM)	150 µg/mL (≈ 348 µM)	150 µg/mL (≈ 348 µM)	N#Cc1c(-c2ccccc2)cc(C(F)(F)F)c2c3n(nc12)[C@H]1c2ccccc2C[C@H]1CN3	–	9 mm	–	7 mm	–	9 mm	–	–	–	–
–	–	–	–	C[C@@H]1[C@H](O)[C@@H](C)/C=C/C=C/C=C/C=C/C=C/C=C/C=C/[C@H](O[C@@H]2O[C@H](C)[C@@H](O)[C@H](N)[C@@H]2O)C[C@@H]2O[C@](O)(C[C@@H](O)C[C@@H](O)[C@H](O)CC[C@@H](O)C[C@@H](O)CC(=O)O[C@H]1C)C[C@H](O)[C@H]2C(=O)O [AMPHOTERICIN B]	–	–	–	–	–	–	22 mm	23.5 mm	26 mm	23 mm
